Assay results gathered from unrelated publications.
Lines come from different studies, so protocols differ. Values after ≈ are worked out from the molar mass of the structure shown.

SMILES | target or system | test | system | setting | measurement | result
Cc1nc2c(N)nc(=O)[nH]c2n1CC(=O)O | unidentified influenza virus | viral replication | A549, H1N1 PR8 | 24 h | IC50 | 39 nM
Cc1c(C)c2c(c(C)c1O)CCC(C)(C(=O)O)O2 (stereo not drawn) |  | ABTS scavenging |  |  | IC50 | 6.16 µg/mL
Nc1ncnc2c([C@@H]3N[C@H](CO)[C@@H](O)[C@H]3O)c[nH]c12 | unidentified influenza virus | viral replication, inhibitor | MDCK | 29.6 µM | inhibition | 100%
C[C@@H]1[C@H](O)[C@@H](C)/C=C/C=C/C=C/C=C/C=C/C=C/C=C/[C@H](O[C@@H]2O[C@H](C)[C@@H](O)[C@H](N)[C@@H]2O)C[C@@H]2O[C@](O)(C[C@@H](O)C[C@@H](O)[C@H](O)CC[C@@H](O)C[C@@H](O)CC(=O)O[C@H]1C)C[C@H](O)[C@H]2C(=O)O | Leishmania donovani | parasite growth |  | amastigote | IC50 | 0.21 µg/mL
CCC1(c2ccc(N)cc2)CCC(=O)NC1=O (stereo not drawn) | PC-3 | cell growth or viability, CCK-8 |  | 48 h | IC50 | > 50000 nM
CC(C)(C)OC(=O)N1CCN(c2cc(-c3cnc4[nH]cc(C(=O)c5ccc(F)cc5)c4c3)ccn2)CC1 | A549 | cell growth or viability, MTT |  | 10 µM, 48 h | viability | 84.2%
COC(=O)C(Cc1ccccc1)n1c(C)nc2c(N)nc(N)nc21 (stereo not drawn) | unidentified influenza virus | viral replication | A549, H1N1 PR8 | 24 h | IC50 | 39 nM
O=C(N/N=C1\C(=O)N(Cc2ccccc2)c2ccc(Cl)cc21)c1cc2ccccc2[nH]1 | A549 | cell growth or viability |  |  | IC50 | 760 nM
O=C(c1ccc(F)cc1)c1c[nH]c2ncc(-c3ccc(N4CCNCC4)cc3)cc12 | A549 | cell growth or viability, MTT |  | 10 µM, 48 h | viability | 89.1%
Oc1c(Cl)cc(Cl)cc1Sc1cc(Cl)cc(Cl)c1O | Betapolyomavirus hominis | viral replication, inhibitor, qPCR | Vero | 30 µM, 5 days | inhibition | ~70%
CC(C)=CCC/C(C)=C/COc1cc(O)cc(O)c1C(=O)c1ccccc1 |  | ABTS scavenging, absorbance |  | 5 min | IC50 | 380000 nM
CC(C)(C)OC(=O)N1CCN(c2ccc(-c3cnc4c(c3)c(C(=O)c3ccc(F)cc3)cn4CC3CC3)cn2)CC1 | A549 | cell growth or viability, MTT |  | 10 µM, 48 h | viability | 79.8%
N=C(N)c1ccc(OCCCCCOc2ccc(C(=N)N)cc2)cc1 | Leishmania donovani | parasite growth |  | amastigote | IC90 | 9 µg/mL (≈ 26.4 µM)
Cc1ccc(CN2C(=O)/C(=N\NC(=O)c3cc4ccccc4[nH]3)c3ccccc32)cc1 | A549 | cell growth or viability |  | 30 µM | inhibition | 91.9%
N#Cc1cc2c(-c3ccccc3)n[nH]c2c(Nc2ccccc2)n1 | PC-3 | cell growth or viability, MTS |  | 48 h | IC50 | 2100 nM
COC(=O)C(Cc1ccccc1)n1c(C)nc2c(N)nc(=O)[nH]c21 (stereo not drawn) | unidentified influenza virus | viral replication | A549, H1N1 PR8 | 24 h | IC50 | 340 nM
CCOC(=O)c1c([C@@H]2C[C@H]2c2ccccc2)n(C)c2ccc(O)cc12 (relative stereo) | Punta Toro virus | cytopathic effect |  |  | MIC50 | > 100 µg/mL
Cc1nc2c(N)nc(=O)[nH]c2n1C(Cc1c[nH]c2ccccc12)C(=O)O (stereo not drawn) | unidentified influenza virus | viral replication | A549, H1N1 PR8 | 24 h | IC50 | 510 nM
C[C@]12CCC(=O)C[C@@H]1CC[C@@H]1[C@@H]2CC[C@@]2(C)[C@H]1CC[C@]2(C)O | NIH3T3 | cell growth or viability, MTT |  | 24 h | IC50 | > 30000 nM
O=C(NCCCCCCNc1c2c(nc3ccccc13)CCCC2)c1ccccc1O |  | ABTS scavenging |  | 1 h | IC50 | 21300 nM
CC(C)(C)OC(=O)N1CCN(c2ccc(-c3cnc4[nH]cc(C(=O)c5cccc(F)c5)c4c3)cn2)CC1 | A549 | cell growth or viability, MTT |  | 10 µM, 48 h | viability | 93.7%
Cc1c(C)c2c(c(C)c1O)CCC(C)(C(=O)O)O2 (stereo not drawn) |  | ABTS scavenging |  | 1 h | IC50 | 20100 nM
Cc1nc2c(N)nc(=O)[nH]c2n1C(Cc1ccccc1)C(=O)O (stereo not drawn) | unidentified influenza virus | viral replication | A549, H1N1 PR8 | 24 h | IC50 | 520 nM
Cc1cc(C(C)(C)C)c(O)c(C(C)(C)C)c1 |  | ABTS scavenging, absorbance |  | 5 min | IC50 | 80 nM
